Experimental data from ChEMBL document CHEMBL1144465, “Role of acidic pH in the susceptibility of intraphagocytic methicillin-resistant Staphylococcus aureus strains to meropenem and cloxacillin” (Antimicrob Agents Chemother, 2007).
Values after ≈ are worked out from the molar mass of the structure shown. Active and inactive are the calls of the source. No cut-off for these calls is given here.

Legend:
Staphylococcus aureus [1] = assay: Induction of mecA/16S rRNA ratio in methicillin-resistant Staphylococcus aureus ATCC 33591 at 0.5 times MIC at pH 7.4 after 5 hrs; assay type: functional
Staphylococcus aureus [2] = assay: Induction of mecA/16S rRNA ratio in methicillin-resistant Staphylococcus aureus ATCC 33591 at 0.5 times MIC at pH 5.5 after 5 hrs; assay type: functional
Staphylococcus aureus [3] = assay: Reversal bacterial susceptibility against methicillin-resistant Staphylococcus aureus ATCC 33591 after phagocytosis by human THP1 macrophages assessed as bacterial count in presence of 10 mM ammonium chloride after 24 hrs; assay type: functional, organism-based
How it was run: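 Infected THP-1 macrophages (MRSA ATCC 33591) given 10 mM ammonium chloride after phagocytosis together with meropenem 50 mg/liter or cloxacillin 8 mg/liter (total drug), incubated 24 h; controls with gentamicin 0.5× MIC; CFU counted; means of three independent determinations.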

Staphylococcus aureus [4] = assay: Antimicrobial activity against methicillin-susceptible Staphylococcus aureus ATCC 25923 after phagocytosis by human THP1 macrophages assessed as reduction in bacterial count at pH 7.4 after 24 hrs; assay type: functional, organism-based; conditions: ATCC 25923, THP-1, 24 h
Staphylococcus aureus [5] = assay: Antibacterial activity against methicillin-resistant Staphylococcus aureus 459 at pH 5.5; assay type: functional
How it was run: (§1)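 MRSA clinical isolate 459 (penicillinase-negative, mecA-positive) grown in Mueller-Hinton broth with 2% NaCl; MIC determined in broth adjusted to pH 5.5 or 7.4, inoculum 10^6 CFU/ml of exponential-phase bacteria, 24-h incubation.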

Staphylococcus aureus [6] = assay: Antibacterial activity against methicillin-resistant Staphylococcus aureus 459 at pH 7.4; assay type: functional; how it was run: as §1
Staphylococcus aureus [7] = assay: Antimicrobial activity against methicillin-susceptible Staphylococcus aureus ATCC 25923 after phagocytosis by human THP1 macrophages assessed as reduction in bacterial count at pH 5.5 after 24 hrs; assay type: functional, organism-based; conditions: ATCC 25923, THP-1, 24 h
Staphylococcus aureus [8] = assay: Antimicrobial activity against methicillin-resistant Staphylococcus aureus ATCC 33591 after phagocytosis by human THP1 macrophages assessed as reduction in bacterial count after 24 hrs; conditions: ATCC 33591, THP-1, 24 h
Staphylococcus aureus [9] = assay: Antimicrobial activity against methicillin-susceptible Staphylococcus aureus ATCC 25923 after phagocytosis by human THP1 macrophages assessed as reduction in bacterial count after 24 hrs; assay type: functional, organism-based; conditions: ATCC 25923, THP-1, 24 h
How it was run: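 THP-1 human macrophage-like cells allowed to phagocytose S. aureus for 1 h, then exposed 24 h to a wide range of extracellular total-drug concentrations; controls given gentamicin at 0.5× MIC. Response is log10 CFU change from original inoculum; Hill equation fitted by nonlinear regression for EC50, Emax and static concentration; means of three independent determinations.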

Staphylococcus aureus [10] = assay: Antimicrobial activity against Staphylococcus aureus assessed as reduction in bacterial count at pH 5.5 after 24 hrs
Staphylococcus aureus [11] = assay: Antimicrobial activity against methicillin-resistant Staphylococcus aureus […] after phagocytosis by human THP1 macrophages assessed as reduction in bacterial count at pH 7.4 after 24 hrs; assay type: functional, organism-based; conditions: THP-1, 24 h

SMILES	Ratio (Staphylococcus aureus [1])	Ratio (Staphylococcus aureus [2])	Activity (Staphylococcus aureus [3])	EC50 (Staphylococcus aureus [4]) [µg/mL]	MIC (Staphylococcus aureus [5]) [µg/mL]	MIC (Staphylococcus aureus [6]) [µg/mL]	EC50 (Staphylococcus aureus [7]) [µg/mL]	EC50 (Staphylococcus aureus [8]) [µg/mL]	EC50 (Staphylococcus aureus [9]) [µg/mL]	EC50 (Staphylococcus aureus [10]) [µg/mL]	EC50 (Staphylococcus aureus [11]) [µg/mL]
C[C@@H](O)[C@H]1C(=O)N2C(C(=O)O)=C(S[C@@H]3CN[C@H](C(=O)Nc4cccc(C(=O)O)c4)C3)[C@H](C)[C@H]12 [ERTAPENEM]	0.79	0.67									
Cc1onc(-c2ccccc2Cl)c1C(=O)N[C@@H]1C(=O)N2[C@@H]1SC(C)(C)[C@@H]2C(=O)O [CLOXACILLIN]			inactive	0.35 (≈ 0.803 µM)	0.03 (≈ 0.0688 µM)	0.125 (≈ 0.287 µM)	0.22 (≈ 0.505 µM)	0.23 (≈ 0.528 µM)	0.27 (≈ 0.619 µM)	0.07 (≈ 0.161 µM)	16.9 (≈ 38.8 µM)
Cc1onc(-c2ccccc2)c1C(=O)N[C@@H]1C(=O)N2[C@@H]1SC(C)(C)[C@@H]2C(=O)O [OXACILLIN]					0.03 (≈ 0.0747 µM)	1 (≈ 2.49 µM)					
CC1(C)S[C@@H]2[C@H](NC(=O)Cc3ccccc3)C(=O)N2[C@H]1C(=O)O [PENICILLIN G]					0.03 (≈ 0.0897 µM)	0.25 (≈ 0.748 µM)					
C[C@@H](O)[C@H]1C(=O)N2C(C(=O)O)=C(S[C@@H]3CN[C@H](C(=O)N(C)C)C3)[C@H](C)[C@H]12 [MEROPENEM]			inactive	0.29 (≈ 0.756 µM)			0.2 (≈ 0.522 µM)	0.16 (≈ 0.417 µM)	0.14 (≈ 0.365 µM)	0.33 (≈ 0.861 µM)	
